ChEMBL document CHEMBL2146464, “Structure-activity relationship study of nitrosopyrimidines acting as antifungal agents” (Bioorg Med Chem, 2012)
≈ marks a conversion by molar mass, not a printed value. Calls of active or inactive are those of the source. The rule behind the calls is not given here.

Tests used:
Candida tropicalis [1] = assay: Antifungal activity against Candida tropicalis assessed as growth inhibition at 15.6 ug/mL by microplate reader analysis; type: functional; conditions: read-out: GI
Cryptococcus neoformans [2] = assay: Antifungal activity against Cryptococcus neoformans ATCC 32264 assessed as growth inhibition at 31.25 ug/mL after 48 hrs by microplate reader analysis; type: functional; conditions: ATCC 32264, 48 h, read-out: GI
Outline: (§1)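 Microplate growth-inhibition assay in RPMI-1640, compound at final 250–0.98 µg/mL (DMSO ≤1%). Inoculum 1–5 × 10³ CFU/mL. Sterility and DMSO growth controls included. Percent inhibition is computed from blank-corrected OD relative to the growth control, tested in duplicate.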

Candida albicans [3] = assay: Antifungal activity against Candida albicans ATCC 10231 assessed as growth inhibition at 250 ug/mL after 24 hrs by microplate reader analysis; type: functional; conditions: ATCC 10231, 24 h, read-out: GI
Outline: (§2)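 96-well RPMI-1640 wells with compound at final 250–0.98 µg/mL (DMSO ≤1%). Inoculum 100 µL, 1–5 × 10³ CFU/mL, 200 µL final. Each well includes growth (DMSO, no compound) and sterility controls. % inhibition = 100 − (CTW−SCW)/(GCW−SCW) × 100, run in duplicate.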

Candida tropicalis [4] = assay: Antifungal activity against Candida tropicalis assessed as growth inhibition at 7.8 ug/mL by microplate reader analysis; type: functional; conditions: read-out: GI
Cryptococcus neoformans [5] = assay: Antifungal activity against Cryptococcus neoformans ATCC 32264 assessed as growth inhibition at 15.6 ug/mL after 48 hrs by microplate reader analysis; type: functional; conditions: ATCC 32264, 48 h, read-out: GI; outline: as §1
Cryptococcus neoformans [6] = assay: Antifungal activity against Cryptococcus neoformans ATCC 32264 assessed as growth inhibition at 250 ug/mL after 48 hrs by microplate reader analysis; type: functional; conditions: ATCC 32264, 48 h, read-out: GI; outline: as §1
Candida tropicalis [7] = assay: Antifungal activity against Candida tropicalis after 48 hrs by NCCLS broth microdilution method; type: functional; conditions: read-out: MIC100
Outline: (§3)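 Yeast MIC by NCCLS M27-A3 broth microdilution in RPMI-1640 buffered to pH 7.0 with MOPS. Twofold dilutions of 250–0.98 µg/mL, final DMSO ≤1%. Inoculum 1–5 × 10³ CFU/mL. Incubated at 30 °C in a moist dark chamber. Read visually at 48 h. MIC100 is the lowest concentration with no visible growth versus drug-free control.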

Candida albicans [8] = assay: Antifungal activity against Candida albicans ATCC 10231 assessed as growth inhibition at 125 ug/mL after 24 hrs by microplate reader analysis; type: functional; conditions: ATCC 10231, 24 h, read-out: GI; outline: as §2
Cryptococcus neoformans [9] = assay: Antifungal activity against Cryptococcus neoformans ATCC 32264 after 48 hrs by microplate reader analysis; type: functional; conditions: ATCC 32264, 48 h; outline: as §1
Candida tropicalis [10] = assay: Antifungal activity against Candida tropicalis assessed as growth inhibition at 62.5 ug/mL by microplate reader analysis; type: functional; conditions: read-out: GI
Candida albicans [11] = assay: Antifungal activity against Candida albicans ATCC 10231 assessed as growth inhibition at 62.5 ug/mL after 24 hrs by microplate reader analysis; type: functional; conditions: ATCC 10231, 24 h, read-out: GI; outline: as §2
Aspergillus flavus = assay: Antifungal activity against Aspergillus flavus ATCC 9170 at 0.98 to 250 ug/mL by NCCLS broth microdilution method; type: functional, organism-based
Outline: (§4)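 MIC by broth microdilution per NCCLS M27-A3/M38-A2 in RPMI-1640 buffered to pH 7.0 with MOPS. Twofold dilutions from 250–0.98 µg/mL, final DMSO ≤1%. Inoculum 1–5 × 10³ CFU/mL. Incubated in a moist dark chamber, 30 °C for Aspergillus and 28–30 °C for dermatophytes. Read visually when control growth allowed. Endpoint is the lowest concentration giving total inhibition of visible growth (MIC100).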

Cryptococcus neoformans [12] = assay: Antifungal activity against Cryptococcus neoformans ATCC 32264 assessed as growth inhibition at 62.5 ug/mL after 48 hrs by microplate reader analysis; type: functional; conditions: ATCC 32264, 48 h, read-out: GI; outline: as §1
Candida albicans [13] = assay: Antifungal activity against Candida albicans ATCC 10231 after 48 hrs by NCCLS broth microdilution method; type: functional; conditions: ATCC 10231, 48 h, read-out: MIC100; outline: as §3
Candida albicans [14] = assay: Antifungal activity against Candida albicans ATCC 10231 after 24 hrs by microplate reader analysis; type: functional; conditions: ATCC 10231, 24 h; outline: as §2
Candida tropicalis [15] = assay: Antifungal activity against Candida tropicalis assessed as growth inhibition at 3.9 ug/mL by microplate reader analysis; type: functional; conditions: read-out: GI
Candida albicans [16] = assay: Fungicidal activity against Candida albicans ATCC 10231 at 0.98 to 250 ug/mL after 48 hrs by agar plate dilution method; type: functional, organism-based
Outline: (§5)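 MFC: after the microdilution MIC, material from each clear well was plated onto RPMI-1640 agar buffered with MOPS. Plates incubated at 30 °C and read after 48 h. MFC is the lowest concentration giving total inhibition of visible growth.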

Cryptococcus neoformans [17] = assay: Antifungal activity against Cryptococcus neoformans ATCC 32264 assessed as growth inhibition at 3.9 ug/mL after 48 hrs by microplate reader analysis; type: functional; conditions: ATCC 32264, 48 h, read-out: GI; outline: as §1
Nannizzia gypsea = assay: Antifungal activity against Microsporum gypseum CCC 115 at 0.98 to 250 ug/mL by NCCLS broth microdilution method; type: functional, organism-based; outline: as §4
Candida tropicalis [18] = assay: Fungicidal activity against Candida tropicalis at 0.98 to 250 ug/mL after 48 hrs by agar plate dilution method; type: functional, organism-based; outline: as §5
Candida tropicalis [19] = assay: Antifungal activity against Candida tropicalis assessed as growth inhibition at 250 ug/mL by microplate reader analysis; type: functional; conditions: read-out: GI
[20] = test system: Trichophyton mentagrophytes; assay: Antifungal activity against Trichophyton mentagrophytes ATCC 9972 at 0.98 to 250 ug/mL by NCCLS broth microdilution method; type: functional, organism-based; outline: as §4
Candida albicans [21] = assay: Antifungal activity against Candida albicans ATCC 10231 assessed as growth inhibition at 15.6 ug/mL after 24 hrs by microplate reader analysis; type: functional; conditions: ATCC 10231, 24 h, read-out: GI; outline: as §2
Cryptococcus neoformans [22] = assay: Antifungal activity against Cryptococcus neoformans ATCC 32264 after 48 hrs by NCCLS broth microdilution method; type: functional; conditions: ATCC 32264, 48 h, read-out: MIC100; outline: as §3
Cryptococcus neoformans [23] = assay: Antifungal activity against Cryptococcus neoformans ATCC 32264 assessed as growth inhibition at 125 ug/mL after 48 hrs by microplate reader analysis; type: functional; conditions: ATCC 32264, 48 h, read-out: GI; outline: as §1
Candida tropicalis [24] = assay: Antifungal activity against Candida tropicalis assessed as growth inhibition at 31.25 ug/mL by microplate reader analysis; type: functional; conditions: read-out: GI
Aspergillus fumigatus = assay: Antifungal activity against Aspergillus fumigatus ATCC 26934 at 0.98 to 250 ug/mL by NCCLS broth microdilution method; type: functional, organism-based; outline: as §4
Cryptococcus neoformans [25] = assay: Fungicidal activity against Cryptococcus neoformans ATCC 32264 after 48 hrs by agar plate dilution method; type: functional; conditions: ATCC 32264, 48 h; outline: as §5
Candida albicans [26] = assay: Antifungal activity against Candida albicans ATCC 10231 assessed as growth inhibition at 7.8 ug/mL after 24 hrs by microplate reader analysis; type: functional; conditions: ATCC 10231, 24 h, read-out: GI; outline: as §2
Aspergillus niger = assay: Antifungal activity against Aspergillus niger ATCC 9029 at 0.98 to 250 ug/mL by NCCLS broth microdilution method; type: functional, organism-based; outline: as §4
Candida albicans [27] = assay: Antifungal activity against Candida albicans ATCC 10231 assessed as growth inhibition at 31.25 ug/mL after 24 hrs by microplate reader analysis; type: functional; conditions: ATCC 10231, 24 h, read-out: GI; outline: as §2
Candida albicans [28] = assay: Antifungal activity against Candida albicans ATCC 10231 assessed as growth inhibition at 3.9 ug/mL after 24 hrs by microplate reader analysis; type: functional; conditions: ATCC 10231, 24 h, read-out: GI; outline: as §2
[29] = Acute toxicity in bony fish assessed as mortality at 38.4 ug/mL after 96 hrs; conditions: actinopterygii; read-out: Activity
Outline: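 Guppy (Poecilia reticulata) acute static exposure: 10 fish per concentration in 2 L wide-mouthed jars holding the test solution. Compounds were added from […] to give the final concentrations. Dead fish were counted and removed every 24 h, with general condition noted; percentage mortality was scored at 96 h. Two experiments, each in triplicate.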

Candida tropicalis [30] = assay: Antifungal activity against Candida tropicalis assessed as growth inhibition at 125 ug/mL by microplate reader analysis; type: functional; conditions: read-out: GI
Candida tropicalis [31] = assay: Antifungal activity against Candida tropicalis by microplate reader analysis; type: functional
Trichophyton rubrum = assay: Antifungal activity against Trichophyton rubrum CCC 110 at 0.98 to 250 ug/mL by NCCLS broth microdilution method; type: functional, organism-based; outline: as §4
Cryptococcus neoformans [32] = assay: Antifungal activity against Cryptococcus neoformans ATCC 32264 assessed as growth inhibition at 7.8 ug/mL after 48 hrs by microplate reader analysis; type: functional; conditions: ATCC 32264, 48 h, read-out: GI; outline: as §1

Work on `COc1nc(N)nc(Nc2cccc(Cl)c2)c1N=O` yielded an inhibition of growth at 15.6 µg/mL (Candida tropicalis [1]) of 75.2%, an inhibition of growth at 31.25 µg/mL (Cryptococcus neoformans [2]) of 81.3% and an inhibition of growth at 250 µg/mL (Candida albicans [3]) of 100%. It also gave an inhibition of growth at 7.8 µg/mL (Candida tropicalis [4]) of 64.5%, an inhibition of growth at 15.6 µg/mL (Cryptococcus neoformans [5]) of 80.6% and an inhibition of growth at 250 µg/mL (Cryptococcus neoformans [6]) of 100%. For the same compound, the MIC (Candida tropicalis [7]) was 125 µg/mL (≈ 447 µM), the inhibition of growth at 125 µg/mL (Candida albicans [8]) was 100% and the MIC50 (Cryptococcus neoformans [9]) was 3.9 µg/mL (≈ 13.9 µM). For the same compound, the inhibition of growth at 62.5 µg/mL (Candida tropicalis [10]) was 87.9%, the inhibition of growth at 62.5 µg/mL (Candida albicans [11]) was 92.7% and the Activity (Aspergillus flavus) was “inactive”. It also gave an inhibition of growth at 62.5 µg/mL (Cryptococcus neoformans [12]) of 83.7%, an MIC (Candida albicans [13]) of 125 µg/mL (≈ 447 µM) and an MIC50 (Candida albicans [14]) of 3.9 µg/mL (≈ 13.9 µM). For the same compound, the inhibition of growth at 3.9 µg/mL (Candida tropicalis [15]) was 48.8%, the Activity (Candida albicans [16]) was “inactive” and the inhibition of growth at 3.9 µg/mL (Cryptococcus neoformans [17]) was 53.2%. For the same compound, the Activity (Nannizzia gypsea) was “inactive”, the Activity (Candida tropicalis [18]) was “inactive” and the inhibition of growth at 250 µg/mL (Candida tropicalis [19]) was 100%. The Activity [20] was “inactive”, the inhibition of growth at 15.6 µg/mL (Candida albicans [21]) was 86.3% and the MIC (Cryptococcus neoformans [22]) was 125 µg/mL (≈ 447 µM). The inhibition of growth at 125 µg/mL (Cryptococcus neoformans [23]) was 100%, the inhibition of growth at 31.25 µg/mL (Candida tropicalis [24]) was 85.2% and the Activity (Aspergillus fumigatus) was “inactive”. The MFC (Cryptococcus neoformans [25]) was 250 µg/mL (≈ 894 µM), the inhibition of growth at 7.8 µg/mL (Candida albicans [26]) was 80.3% and the Activity (Aspergillus niger) was “inactive”. For the same compound, the inhibition of growth at 31.25 µg/mL (Candida albicans [27]) was 91.8%, the inhibition of growth at 3.9 µg/mL (Candida albicans [28]) was 53.3% and the mortality at 96 h, 38.4 ug/mL [29] was 0%. The inhibition of growth at 125 µg/mL (Candida tropicalis [30]) was 100%, the MIC50 (Candida tropicalis [31]) was 3.9 µg/mL (≈ 13.9 µM) and the Activity (Trichophyton rubrum) was “inactive”. The inhibition of growth at 7.8 µg/mL (Cryptococcus neoformans [32]) was 74.9%.
